Data taken from paper PMC4467237 (Clinical Pharmacology in Drug Development, 2014).
“Also recorded” adds a separate entry of the source. Like-named read-outs stand apart in the source and are kept apart here. Marks after values point to notes of the source that are not given here.

Tests used:
[1] = cited from earlier work
Safety assessments = format: in vivo, human
Summary of the method: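 Healthy adults in a randomized two-sequence crossover with a 14-day washout. Each period gave an oral 400 mg interacting drug or placebo once daily for 18 days, plus a single oral 5 mg test compound on day 5 after a 10-h fast. AEs checked daily, graded mild/moderate/severe and for causality, coded in MedDRA v14.0. Vital signs taken before PK draws. Labs, 12-lead ECG and physical exam at baseline, predose and discharge. Summarized descriptively in dosed subjects with ≥1 postdose assessment.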

[2] = human; cited from earlier work
CYP3A4 = conditions: lenvatinib 0.1–10 µg/mL, human liver microsomes and human recombinant CYPs; ref Eisai data on file; cited from earlier work
[3] = healthy volunteers, cited from earlier work
[4] = format: in vivo, human; conditions: for AUC(0-t) / AUC(0-inf) / Tmax / half-life: human, plasma, oral
[5] = single agent, Phase I and II studies; cited from earlier work
[6] = 5 mg lenvatinib + ketoconazole 400 mg/day [B], n = 16
[7] = 5 mg lenvatinib + placebo [A], n = 16
[8] = 5 mg, arithmetic mean (SD), 5 mg lenvatinib + placebo [A], n = 16
[9] = 5 mg, geometric mean (%CV), 5 mg lenvatinib + placebo [A], n = 16
[10] = arithmetic mean (SD), 5 mg lenvatinib + ketoconazole 400 mg/day [B], n = 16
[11] = geometric mean (%CV), 5 mg lenvatinib + ketoconazole 400 mg/day [B], n = 16

SMILES: Cc1cn(-c2cc(NC(=O)c3ccc(C)c(Nc4nccc(-c5cccnc5)n4)c3)cc(C(F)(F)F)c2)cn1 [nilotinib]
- Increase in AUC with ketoconazole coadministration ([1]; nilotinib): more than 200%
- Increase in Cmax with ketoconazole coadministration ([1]; nilotinib): 84%

SMILES: Cc1ccc(NC(=O)c2ccc(CN3CCN(C)CC3)cc2)cc1Nc1nccc(-c2cccnc2)n1 [imatinib]
- Increase in AUC with ketoconazole coadministration ([1]; imatinib): 40%

SMILES: COc1cc2nccc(Oc3ccc(NC(=O)NC4CC4)c(Cl)c3)c2cc1C(N)=O [Lenvatinib]
- Subjects reporting treatment-emergent AEs (Safety assessments; following ketoconazole with lenvatinib, 18 subjects): 44%
- Subjects reporting treatment-emergent AEs (Safety assessments; following placebo with lenvatinib, 17 subjects): 59%
- ECG results (Safety assessments; overall, both treatments): either normal or considered not clinically significant
- Serious TEAEs (Safety assessments; overall, both treatments): No serious TEAEs were reported
- Subjects with treatment-related TEAEs (Safety assessments; overall, both treatments): 22%
- Subjects reporting treatment-emergent AEs (Safety assessments; overall, both treatments, N = 18): 72%
- Hypertension (Safety assessments; single-dose lenvatinib 5 mg alone or with ketoconazole, healthy subjects): not observed
- Renal clearance as contributor to oral clearance [2]: 1–2%
- Terminal exponential half-life (t½,z) [2]: ~28 h
- Share of CYP3A4 in the CYP-mediated metabolism of lenvatinib (CYP3A4): > 80%
- Median tmax ([3]; range 1–4 hours): 2 h
- Mean t½ ([3]; range 11–57 hours): 27.6 h
- AUC0–∞ [3]: 1409 ng·h/mL
- Mean Cmax [3]: 144.5 ng/mL
- CL/F, arithmetic mean (SD) [4, 6]: 7.70 (1.49) L/h
- tlag, arithmetic mean (SD) [4, 6]: 0.06 (0.17) ^e h
- CL/F, arithmetic mean (SD) [4, 7]: 8.78 (1.40) L/h
- tlag, arithmetic mean (SD) [4, 7]: 0.16 (0.24) ^b h
- Increase in Cmax with ketoconazole versus placebo ([4]; 5 mg lenvatinib, ketoconazole 400 mg/day): 19%
- Percent extrapolation of AUC0–∞ ([4]; across all subjects): < 4%
- Median time at which Cmax was achieved ([4]; both treatment conditions (placebo or ketoconazole)): 3 h
- AUC(0-t) [4, 8]: 571 ng·h/mL
- AUC(0-t) [4, 9]: 564 ng·h/mL
- AUC(0-inf) [4, 8]: 584 ng·h/mL
- AUC(0-inf) [4, 9]: 577 ng·h/mL
- Tmax ([4]; 5 mg, tmax median (range), 5 mg lenvatinib + placebo [A]): 3 h
- Tmax ([4]; 5 mg, tmax, arithmetic mean (SD), 5 mg lenvatinib + placebo [A], n = 16): 3.13 h
- half-life ([4]; 5 mg, t½ median (range), 5 mg lenvatinib + placebo [A]): 29 h
- AUC(0-t) [4, 10]: 661 ng·h/mL
- AUC(0-t) [4, 11]: 647 ng·h/mL
- AUC(0-inf) [4, 10]: 676 ng·h/mL
- AUC(0-inf) [4, 11]: 662 ng·h/mL
- Tmax ([4]; tmax median (range), 5 mg lenvatinib + ketoconazole [B]): 3 h
- Tmax ([4]; tmax, arithmetic mean (SD), 5 mg lenvatinib + ketoconazole 400 mg/day [B], n = 16): 2.56 h
- half-life ([4]; t½ median (range), 5 mg lenvatinib + ketoconazole [B]): 29.2 h
- half-life ([4]; t½, arithmetic mean (SD), 5 mg lenvatinib + ketoconazole 400 mg/day [B], n = 16): 28.3 h
- Decrease in apparent mean clearance in the ketoconazole treatment group ([4]; versus placebo): ~12%
- Difference in tmax, t½ or tlag between the two treatments ([4]; visual assessment, ketoconazole versus placebo): No changes; also recorded: no difference
- Maximum tolerated dose [5]: 25 mg/day
